Data published in ChEMBL document CHEMBL3112531, “Synthesis and evaluation of 4-(2-pyrimidinylamino) benzamides inhibitors of hedgehog signaling pathway” (Bioorg Med Chem Lett, 2014).
Values belong to the compound of their own block, whether it stands above or below them.

Key:
[1] = Inhibition of hedgehog signaling pathway in mouse NIH/3T3 cells by Gli1-luciferase reporter gene assay; assay type: cell-based; details: NIH3T3
[2] = Ratio of GDC-0449 IC50 to compound IC50 for hedgehog signaling pathway in mouse NIH/3T3 cells by Gli1-luciferase reporter gene assay; assay type: cell-based
[3] = (§1) Mean residence time (0 to t) in Sprague-Dawley rat at 1 mg/kg, iv; assay type: ADME, organism-based; set-up: dose 1 mg/kg, route intravenous; details: Sprague-Dawley, in vivo
Procedure, shortened: (§2)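 SD rats given a single 1 mg/kg iv dose in 5% DMA + 5% Tween-80. Plasma concentration–time data were analysed by a noncompartmental approach.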

[4] = AUC in Sprague-Dawley rat at 1 mg/kg, iv; assay type: ADME, organism-based; set-up: dose 1 mg/kg, route intravenous; details: plasma; procedure, shortened: as §2
[5] = Half life in Sprague-Dawley rat at 1 mg/kg, iv; assay type: ADME, organism-based; set-up: dose 1 mg/kg, route intravenous; details: in vivo; procedure, shortened: as §2
[6] = Volume of distribution at steady state in Sprague-Dawley rat at 1 mg/kg, iv; assay type: ADME, organism-based; set-up: dose 1 mg/kg, route intravenous; details: Sprague-Dawley, in vivo, read-out: Vdss; procedure, shortened: as §2
[7] = Cmax in Sprague-Dawley rat at 1 mg/kg, iv; assay type: ADME, organism-based; set-up: dose 1 mg/kg, route intravenous; details: in vivo; procedure, shortened: as §2
[8] = Clearance in Sprague-Dawley rat at 1 mg/kg, iv; assay type: ADME, organism-based; set-up: dose 1 mg/kg, route intravenous; details: in vivo; procedure, shortened: as §2
[9] = Cmax in Sprague-Dawley rat at 5 mg/kg, po; assay type: ADME, organism-based; set-up: dose 5 mg/kg, route oral; details: in vivo
Procedure, shortened: (§3)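 SD rats dosed orally at 5 mg/kg in 0.5% HPMC + 0.3% Tween-80 (pH 2.8). Blood samples (n = 3) were centrifuged at 4000 rpm for 5 min at 4 °C. Plasma concentration–time data were analysed noncompartmentally.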

[10] = Clearance in Sprague-Dawley rat at 5 mg/kg, po; assay type: ADME, organism-based; set-up: dose 5 mg/kg, route oral; details: in vivo; procedure, shortened: as §3
[11] = AUC in Sprague-Dawley rat at 5 mg/kg, po; assay type: ADME, organism-based; set-up: dose 5 mg/kg, route oral; details: plasma; procedure, shortened: as §3
[12] = Mean residence time (0 to t) in Sprague-Dawley rat at 5 mg/kg, po; assay type: ADME, organism-based; set-up: dose 5 mg/kg, route oral; details: in vivo; procedure, shortened: as §3
[13] = Oral bioavailability in Sprague-Dawley rat at 5 mg/kg; assay type: ADME, organism-based; details: in vivo
Procedure, shortened: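 Oral dosing of SD rats at 5 mg/kg in 0.5% HPMC + 0.3% Tween-80 (pH 2.8), with blood samples n = 3, alongside iv dosing at 1 mg/kg in 5% DMA + 5% Tween-80. Plasma concentration–time data were analysed noncompartmentally.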

Rattus norvegicus [14] = assay: Volume of distribution at steady state in Sprague-Dawley rat at 5 mg/kg, po; assay type: ADME, organism-based; set-up: dose 5 mg/kg, route oral; details: in vivo; procedure, shortened: as §3
[15] = Half life in Sprague-Dawley rat at 5 mg/kg, po; assay type: ADME, organism-based; set-up: dose 5 mg/kg, route oral; details: in vivo; procedure, shortened: as §3
Rattus norvegicus [16] = assay: as §1; assay type: ADME, organism-based; set-up: dose 1 mg/kg, route intravenous; details: in vivo; procedure, shortened: as §2

Structure (SMILES): Cc1ccc(CN2CCC(O)CC2)cc1NC(=O)c1ccc(Nc2ncc(C)c(-c3cnn(C)c3)n2)cc1
IC50 [1]: 21.2 nM

Structure (SMILES): Cc1ccc(CN2CCCc3ccccc32)cc1NC(=O)c1ccc(Nc2ncc(C)c(-c3ccc(OC(F)(F)F)cc3)n2)cc1
IC50 [1]: 2.4 nM

Structure (SMILES): Cc1ccc(CN2CCC(O)CC2)cc1NC(=O)c1ccc(Nc2ncc(C)c(-c3ccc(OC(F)(F)F)cc3)n2)cc1
IC50 [1]: 0.44 nM

Structure (SMILES): Cc1ccc(CN2CCCC2)cc1NC(=O)c1ccc(Nc2ncc(C)c(-c3ccc(OC(F)(F)F)cc3)n2)cc1
Ratio IC50 [2]: 7 | IC50 [1]: 0.43 nM

Structure (SMILES): Cc1ccc(CN(CCO)CCO)cc1NC(=O)c1ccc(Nc2ncc(C)c(-c3ccc(OC(F)(F)F)cc3)n2)cc1
IC50 [1]: 0.47 nM

Structure (SMILES): Cc1ccc(CN2CCOCC2)cc1NC(=O)c1ccc(Nc2ncc(C)c(-c3ccccc3)n2)cc1
MRT last [3]: 1.2 h | AUC [4]: 710 ng·h/mL | half-life [5]: 1 h | Vd [6]: 2.1 L/kg | Cmax [7]: 840 ng/mL | clearance [8]: 23.3 mL/min/kg | IC50 [1]: 0.68 nM

Structure (SMILES): Cc1ccc(CN2C[C@@H](C)O[C@@H](C)C2)cc1NC(=O)c1ccc(Nc2ncc(C)c(-c3cnn(C)c3)n2)cc1
IC50 [1]: 8.4 nM

Structure (SMILES): CCCN(C)Cc1ccc(C)c(NC(=O)c2ccc(Nc3ncc(C)c(-c4ccc(OC(F)(F)F)cc4)n3)cc2)c1
IC50 [1]: 0.93 nM

Structure (SMILES): Cc1ccc(CN2CCCCC2)cc1NC(=O)c1ccc(Nc2ncc(C)c(-c3cnn(C)c3)n2)cc1
IC50 [1]: 5.6 nM

Structure (SMILES): Cc1ccc(CN2CCN(C)CC2)cc1NC(=O)c1ccc(Nc2ncc(C)c(-c3ccncc3)n2)cc1
MRT last [3]: 0.9 h | AUC [4]: 270 ng·h/mL | half-life [5]: 1.1 h | Vd [6]: 5.7 L/kg | Cmax [7]: 580 ng/mL | clearance [8]: 61.5 mL/min/kg | IC50 [1]: 0.61 nM

Structure (SMILES): Cc1ccc(CN2CCSCC2)cc1NC(=O)c1ccc(Nc2ncc(C)c(-c3ccc(OC(F)(F)F)cc3)n2)cc1
Ratio IC50 [2]: 7 | IC50 [1]: 0.34 nM

Structure (SMILES): Cc1ccc(CN2CCC(=O)CC2)cc1NC(=O)c1ccc(Nc2ncc(C)c(-c3ccc(OC(F)(F)F)cc3)n2)cc1
IC50 [1]: 0.28 nM

Structure (SMILES): Cc1ccc(CNc2ccccc2)cc1NC(=O)c1ccc(Nc2ncc(C)c(-c3ccc(OC(F)(F)F)cc3)n2)cc1
IC50 [1]: 1.1 nM

Structure (SMILES): Cc1cnc(Nc2ccc(C(=O)Nc3c(C)cccc3C)cc2)nc1-c1ccc(OC(F)(F)F)cc1
MRT (Rattus norvegicus [16]): 4 h | MRT last [12]: 5.1 h | IC50 [1]: 1.3 nM

More lines, in order of falling IC50 [1], values ahead:

IC50 [1]: 33.6 nM
Structure (SMILES): Cc1ccc(CNCCN2CCCCC2)cc1NC(=O)c1ccc(Nc2ncc(C)c(-c3ccc(OC(F)(F)F)cc3)n2)cc1

IC50 [1]: 10.9 nM
Structure (SMILES): Cc1ccc(CN(CCNC(C)C)C(C)C)cc1NC(=O)c1ccc(Nc2ncc(C)c(-c3ccc(OC(F)(F)F)cc3)n2)cc1

IC50 [1]: 10 nM
Structure (SMILES): Cc1ccc(CN2CCN(C)CC2)cc1NC(=O)c1ccc(Nc2ncc(C)c(-c3cnn(C)c3)n2)cc1

IC50 [1]: 3.9 nM
Structure (SMILES): Cc1ccc(CN2CCC[C@@H]2CN2CCCC2)cc1NC(=O)c1ccc(Nc2ncc(C)c(-c3ccc(OC(F)(F)F)cc3)n2)cc1

IC50 [1]: 2.7 nM
Structure (SMILES): Cc1ccc(CN(C2CCCCC2)C2CCCCC2)cc1NC(=O)c1ccc(Nc2ncc(C)c(-c3ccc(OC(F)(F)F)cc3)n2)cc1

IC50 [1]: 2.5 nM
Structure (SMILES): Cc1ccc(CNCc2ccco2)cc1NC(=O)c1ccc(Nc2ncc(C)c(-c3ccc(OC(F)(F)F)cc3)n2)cc1

IC50 [1]: 1.6 nM
Structure (SMILES): Cc1ccc(CN2CC3CCCC3C2)cc1NC(=O)c1ccc(Nc2ncc(C)c(-c3ccc(OC(F)(F)F)cc3)n2)cc1 (stereo not given)

IC50 [1]: 1.5 nM
Structure (SMILES): Cc1ccc(CN2CCc3sccc3C2)cc1NC(=O)c1ccc(Nc2ncc(C)c(-c3ccc(OC(F)(F)F)cc3)n2)cc1

IC50 [1]: 0.59 nM
Structure (SMILES): Cc1ccc(CN(C)C)cc1NC(=O)c1ccc(Nc2ncc(C)c(-c3ccc(OC(F)(F)F)cc3)n2)cc1

IC50 [1]: 0.45 nM
Structure (SMILES): Cc1ccc(CN2CCN(C)CC2)cc1NC(=O)c1ccc(Nc2ncc(C)c(-c3ccc(OC(F)(F)F)cc3)n2)cc1

MRT last [3]: 7.4 h | Cmax [9]: 94 ng/mL | CL/F [10]: 51.9 mL/min/kg | AUC [4]: 580 ng·h/mL | half-life [5]: 9.2 h | AUC [11]: 1300 ng·h/mL | Vd [6]: 20 L/kg | MRT last [12]: 9.7 h | Cmax [7]: 300 ng/mL | bioavailability [13]: 44.4% | clearance [8]: 24.9 mL/min/kg | Vdss (Rattus norvegicus [14]): 42.9 L/kg | IC50 [1]: 0.45 nM | half-life [15]: 9.5 h
Structure (SMILES): Cc1ccc(CN2C[C@@H](C)O[C@@H](C)C2)cc1NC(=O)c1ccc(Nc2ncc(C)c(-c3ccc(OC(F)(F)F)cc3)n2)cc1
Ratio IC50 [2]: 7
